# From ChEMBL document CHEMBL4229456, “Salicylic Acid Derivatives Inhibit Oxalate Production in Mouse Hepatocytes with Primary Hyperoxaluria Type 1” (J Med Chem, 2018)
# Legend:
# [1] = target: T1, 2-Hydroxyacid oxidase 1 (Mus musculus) (UniProt Q9WU19); test: Inhibition of mouse recombinant glycolate oxidase expressed in Escherichia coli at 25 uM using glycolate as substrate after 1 min by sulfonated DCIP dye-based assay relative to control
# T1 sequence (whole entry): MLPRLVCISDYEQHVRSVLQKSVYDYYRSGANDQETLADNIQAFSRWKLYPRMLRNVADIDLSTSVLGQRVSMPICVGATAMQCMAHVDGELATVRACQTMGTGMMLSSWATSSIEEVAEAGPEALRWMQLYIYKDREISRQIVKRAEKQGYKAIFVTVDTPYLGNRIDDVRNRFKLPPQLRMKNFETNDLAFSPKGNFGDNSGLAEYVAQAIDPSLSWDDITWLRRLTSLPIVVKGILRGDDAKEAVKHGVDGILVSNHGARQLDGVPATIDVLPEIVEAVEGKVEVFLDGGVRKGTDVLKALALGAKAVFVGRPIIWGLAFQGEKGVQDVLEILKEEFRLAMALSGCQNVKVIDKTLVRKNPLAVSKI
# [2] = target: T1, 2-Hydroxyacid oxidase 1 (Mus musculus); test: Inhibition of glycolate oxidase in C57BL/6 Agxt1-/- mouse hepatocytes using glycolate as substrate assessed as relative oxalate level at 10 uM after 24 hrs; format: cell-based
# In short: (§1)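 Primary Agxt1-/- mouse hepatocytes in 6-well plates, serum-free Williams E with 5 mM glycolate, treated with 10 µM compound. Excreted oxalate measured 24 h later by oxalate oxidase–HRP colorimetric kit (595 nm) and expressed relative to untreated control. Mean ± SD, n = 3, one-way ANOVA.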
# [3] = target: T2, 2-Hydroxyacid oxidase 1 (Mus musculus, UniProt Q9WU19); test: Inhibition of mouse recombinant glycolate oxidase expressed in Escherichia coli using glycolate as substrate by sulfonated DCIP dye-based assay
# T2 sequence (Q9WU19 whole entry): T1 sequence (whole entry)
# In short: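 Purified recombinant mGO (10 µL at 0.1 µg/µL) with saturating glycolate (22.2 mM) in 50 mM potassium phosphate pH 7. Compound at 0.2 µM–0.2 mM; H2O2 detected by HRP-coupled sulfonated DCIP/4-aminoantipyrine dye at 515 nm. IC50 from nonlinear dose-response fitting.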
# [4] = target: T1, 2-Hydroxyacid oxidase 1 (Mus musculus); test: Inhibition of glycolate oxidase in C57BL/6 Agxt1-/- mouse hepatocytes using glycolate as substrate assessed as reduction in oxalate production at 10 uM after 24 hrs; format: cell-based; in short: as §1
# [5] = target: T2, 2-Hydroxyacid oxidase 1; test: Inhibition of glycolate oxidase in mouse Agxt1-/- hepatocytes using glycolate as substrate assessed as reduction in oxalate production after 72 hrs by sulfonated-DCIP dye-based assay; format: cell-based
# [6] = target: T2, 2-Hydroxyacid oxidase 1; test: Inhibition of glycolate oxidase in mouse Agxt1-/- hepatocytes using glycolate as substrate assessed as reduction in oxalate production after 24 hrs by sulfonated-DCIP dye-based assay; format: cell-based
# [7] = system: Mus musculus; test: Reduction in urine oxalate levels in Agxt1-/- mouse model at 110 mg/kg administered via oral gavage measured after 24 hrs post treatment for 11 days relative to control; format: functional; set-up: scale not given: the % may be the effect or the level left
# [8] = target: T2, 2-Hydroxyacid oxidase 1; test: Inhibition of glycolate oxidase in mouse Agxt1-/- hepatocytes using glycolate as substrate assessed as reduction in oxalate production after 48 hrs by sulfonated-DCIP dye-based assay; format: cell-based
# [9] = target: T2, 2-Hydroxyacid oxidase 1; test: Inhibition of mouse N-terminal His-tagged glycolate oxidase expressed in BL21(DE3) Escherichia coli using glycolate as substrate by Cornish-Bowden plot analysis
# In short: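 Recombinant mouse GO came from E. coli carrying a pET15b Hao1 vector and was purified by affinity chromatography. Glycolate oxidation was run in 50 mM potassium phosphate pH 7. H2O2 was coupled through HRP with sulfonated DCIP/4-aminoantipyrine and read at 515 nm. Inhibitor and substrate concentrations were varied at constant enzyme, and Ki was taken from the line intersection in Cornish-Bowden and Dixon plots.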
# [10] = target: T1, 2-Hydroxyacid oxidase 1 (Mus musculus); test: Inhibition of glycolate oxidase in C57BL/6 Agxt1-/- mouse hepatocytes using glycolate as substrate assessed as relative oxalate level at 12.5 uM after 24 hrs; format: cell-based
# In short: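 Primary hepatocytes were isolated from male C57BL/6 Agxt1-/- mouse liver by in situ collagenase perfusion. They were plated at 3.0x10^5 cells/well in supplemented Williams E with 5% FBS, then switched after 5 h to serum-free medium and treated in the presence of 5 mM glycolate. Medium was collected at 24 h, or 48 and 72 h for dose-response. Oxalate was read by oxalate oxidase/HRP (MBTH/DMAB) at 595 nm relative to control.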
structure (smiles),measurement,setting,value
O=C(O)c1cc2ccccc2c(/N=N/c2c(O)cc(S(=O)(=O)O)c3ccccc23)c1O,inhibition,[1],75.1%
same,fold change (FC),[2],1.11
O=Cc1ccc(-c2ccc(C(=O)O)c(O)c2)s1,inhibition,[1],28.7%
same,fold change (FC),[2],1
O=C(O)c1cc(-c2ccc(CO)o2)ccc1O,inhibition,[1],98%
same,fold change (FC),[2],0.88
same,IC50,[3],4.6 µM
O=C(O)c1ccc(-c2ccoc2)cc1O,inhibition,[1],22.8%
same,fold change (FC),[2],1.02
O=C(O)c1cnc2cc(Cl)ccc2c1O,inhibition,[1],24.8%
N[C@@H](CCC(=O)Nc1ccc(O)c(C(=O)O)c1)C(=O)O,inhibition,[1],7.8%
Nc1ccc(C(=O)O)c(O)c1,inhibition,[1],14.9%
O=C(O)c1ccc(-c2ccc(OCc3ccccc3)cc2)cc1O,inhibition,[1],83.4%
same,fold change (FC),[2],1.11
same,IC50,[3],10.4 µM
Cc1ccc(-c2ccc(C(=O)O)c(O)c2)s1,inhibition,[1],28.7%
same,fold change (FC),[2],0.95
O=C(O)c1ccc(-c2ccc(O)cc2)cc1O,inhibition,[1],61.3%
same,fold change (FC),[2],0.82
same,IC50,[3],13.5 µM
O=C(O)c1cc(-c2ccccc2COc2cccc(C(F)(F)F)c2)ccc1O,inhibition,[1],96.2%
same,inhibition,[4],30%
same,fold change (FC),[2],0.68
same,IC50,[3],3.5 µM
O=Cc1ccc(-c2ccc(C(=O)O)c(CO)c2)o1,inhibition,[1],0%
same,fold change (FC),[2],0.98
CC(=O)c1ccc(O)c(C(=O)O)c1,inhibition,[1],22.1%
Cn1nccc1-c1ccc(C(=O)O)c(O)c1,inhibition,[1],16.2%
same,fold change (FC),[2],0.93
O=C(O)c1cc2ccccc2c(/N=N/c2cc(C(F)(F)F)ccc2Cl)c1O,inhibition,[1],47.4%
same,fold change (FC),[2],0.91
O=C(O)c1ccc(-c2ccccc2COc2cc(F)cc(F)c2)cc1O,inhibition,[1],77.7%
same,fold change (FC),[2],0.72
same,IC50,[3],8.3 µM
O=C(O)c1ccc(-c2ccc([N+](=O)[O-])cc2)cc1O,inhibition,[1],41.9%
same,fold change (FC),[2],0.91
same,IC50,[3],19.7 µM
O=C(O)c1cc(Sc2nnnn2-c2ccccc2)c2ccccc2c1O,inhibition,[1],75.3%
same,fold change (FC),[2],0.99
same,IC50,[3],11.1 µM
O=C(O)c1ccc(-c2ccccc2COc2cccc(C(F)(F)F)c2)cc1O,inhibition,[1],98.6%
same,inhibition,[4],30%
same,fold change (FC),[2],0.62
same,IC50,[3],4.4 µM
O=C(O)c1ccc(-c2ccc(CO)o2)cc1O,inhibition,[1],85.7%
same,fold change (FC),[2],0.88
same,IC50,[3],7.9 µM
O=Cc1ccc(-c2ccc3cc(O)c(C(=O)O)cc3c2)o1,inhibition,[1],26.2%
Cc1ccc(/N=N/c2cc(C(=O)O)cc3ccccc23)c(S(=O)(=O)O)c1,inhibition,[1],1.5%
O=C(O)c1cc(-c2ccoc2)ccc1O,inhibition,[1],26.6%
same,fold change (FC),[2],0.89
O=C(O)c1cc(-c2ccsc2)ccc1O,inhibition,[1],25.2%
same,fold change (FC),[2],0.94
O=C(O)c1cc(Oc2ccc([N+](=O)[O-])cc2)c2ccccc2c1O,inhibition,[1],96.3%
same,fold change (FC),[2],0.77
same,IC50,[3],2.9 µM
Nc1ccc(O)c(C(=O)O)c1 [MESALAMINE],inhibition,[1],71.9%
same,fold change (FC),[2],0.88
same,IC50,[3],7.8 µM
O=Cc1ccc(-c2ccc(O)c(C(=O)O)c2)s1,inhibition,[1],52.1%
same,fold change (FC),[2],0.93
same,IC50,[3],9.4 µM
O=C(O)c1nnsc1Sc1ccc(Cl)cc1,inhibition,[1],34.8%
same,EC50,[5],34 µM
same,EC50,[6],25.3 µM
same,Activity,[7],30 - 50%
same,EC50,[8],33 µM
same,IC50,[9],43.5 µM
same,Ki,[9],20.3 µM
same,fold change (FC),[10],0.63
same,IC50,[3],43.5 µM
COc1ccc(COc2ccc(-c3ccc(O)c(C(=O)O)c3)cc2)cc1,inhibition,[1],83.8%
same,fold change (FC),[2],1.07
same,IC50,[3],9.5 µM
COc1ccc(COc2ccc(-c3ccc(C(=O)O)c(O)c3)cc2)cc1,inhibition,[1],65%
same,fold change (FC),[2],0.9
same,IC50,[3],13.8 µM
O=C(O)c1ccc(-c2ccncc2)cc1O,inhibition,[1],22.7%
same,fold change (FC),[2],0.88
O=C(O)c1cc([N+](=O)[O-])c(-c2ccco2)cc1O,inhibition,[1],5.9%
same,fold change (FC),[2],0.86
O=C(O)c1ccc(-c2ccc(O)c(C(=O)O)c2)o1,inhibition,[1],0%
same,inhibition,[4],30%
same,fold change (FC),[2],0.68
O=Cc1ccc(-c2ccc(C(=O)O)c(O)c2)o1,inhibition,[1],82.8%
same,fold change (FC),[2],0.88
same,IC50,[3],34.5 µM
O=C(O)c1cccc(F)c1O,inhibition,[1],13.5%
O=C(O)c1ccccc1O,inhibition,[1],18.5%
O=C(O)c1cc(-c2ccccc2COc2cc(F)cc(F)c2)ccc1O,inhibition,[1],84.5%
same,fold change (FC),[2],0.92
same,IC50,[3],5.8 µM
O=C(O)c1cc(-c2cccs2)ccc1O,inhibition,[1],30%
same,fold change (FC),[2],0.82
same,IC50,[3],39.5 µM
O=C(O)c1cc(-c2ccc(OCc3ccccc3)cc2)ccc1O,inhibition,[1],70.9%
same,fold change (FC),[2],0.8
same,IC50,[3],14.8 µM
O=C(O)c1ccc(-c2ccsc2)cc1O,inhibition,[1],41.4%
same,fold change (FC),[2],0.99
same,IC50,[3],21.6 µM
O=C(O)c1ccc(-c2ccco2)cc1O,inhibition,[1],35.8%
same,fold change (FC),[2],0.87
same,IC50,[3],39.3 µM
COC(=O)c1ccc(-c2ccc(C=O)o2)cc1OC,inhibition,[1],17.5%
same,fold change (FC),[2],0.9
COc1cccc(-c2ccc(C(=O)O)c(O)c2)c1,inhibition,[1],50.9%
same,fold change (FC),[2],0.83
same,IC50,[3],19.5 µM
O=Cc1ccc(-c2ccc(O)cc2)o1,inhibition,[1],24.2%
same,fold change (FC),[2],0.32
O=C(O)c1ccc(-c2ccc(C(=O)O)c(O)c2)o1,inhibition,[1],0%
CC(=O)c1ccc(-c2ccc(C(=O)O)c(O)c2)s1,inhibition,[1],28.1%
same,fold change (FC),[2],0.89
O=C(O)c1ccc(-c2cccs2)cc1O,inhibition,[1],35.4%
same,fold change (FC),[2],0.74
same,IC50,[3],32.5 µM
O=C(O)c1cc2cc(Br)ccc2cc1O,inhibition,[1],42.3%
same,fold change (FC),[2],0.99
same,IC50,[3],39.9 µM
O=C(O)c1ccc(Cl)cc1O,inhibition,[1],20.8%
O=Cc1ccc(-c2cccc(C(=O)O)c2)o1,inhibition,[1],22.7%
same,fold change (FC),[2],0.86
COc1cc(-c2ccc(C=O)o2)ccc1C(=O)O,inhibition,[1],0%
same,fold change (FC),[2],0.82
